ChEMBL document CHEMBL4014325
Active and inactive are the calls of the source. The rule behind the calls is not given here.

Experiments:
Anoctamin-1 [1] = target: T1, Anoctamin-1 (Homo sapiens, UniProt Q5XXA6); assay: (§1) Inhibition of human TMEM16A expressed in FRT cells co-expressing iodide sensitive fluorescent protein YFP-H148Q/I152L/F46L assessed as reduction in ATP-induced Ca2+ activation-mediated chloride current by measuring decrease in iodide influx preincubated for 10 mins followed by ATP/iodide addition by fluorescence assay; format: cell-based
T1 sequence (Q5XXA6 whole entry): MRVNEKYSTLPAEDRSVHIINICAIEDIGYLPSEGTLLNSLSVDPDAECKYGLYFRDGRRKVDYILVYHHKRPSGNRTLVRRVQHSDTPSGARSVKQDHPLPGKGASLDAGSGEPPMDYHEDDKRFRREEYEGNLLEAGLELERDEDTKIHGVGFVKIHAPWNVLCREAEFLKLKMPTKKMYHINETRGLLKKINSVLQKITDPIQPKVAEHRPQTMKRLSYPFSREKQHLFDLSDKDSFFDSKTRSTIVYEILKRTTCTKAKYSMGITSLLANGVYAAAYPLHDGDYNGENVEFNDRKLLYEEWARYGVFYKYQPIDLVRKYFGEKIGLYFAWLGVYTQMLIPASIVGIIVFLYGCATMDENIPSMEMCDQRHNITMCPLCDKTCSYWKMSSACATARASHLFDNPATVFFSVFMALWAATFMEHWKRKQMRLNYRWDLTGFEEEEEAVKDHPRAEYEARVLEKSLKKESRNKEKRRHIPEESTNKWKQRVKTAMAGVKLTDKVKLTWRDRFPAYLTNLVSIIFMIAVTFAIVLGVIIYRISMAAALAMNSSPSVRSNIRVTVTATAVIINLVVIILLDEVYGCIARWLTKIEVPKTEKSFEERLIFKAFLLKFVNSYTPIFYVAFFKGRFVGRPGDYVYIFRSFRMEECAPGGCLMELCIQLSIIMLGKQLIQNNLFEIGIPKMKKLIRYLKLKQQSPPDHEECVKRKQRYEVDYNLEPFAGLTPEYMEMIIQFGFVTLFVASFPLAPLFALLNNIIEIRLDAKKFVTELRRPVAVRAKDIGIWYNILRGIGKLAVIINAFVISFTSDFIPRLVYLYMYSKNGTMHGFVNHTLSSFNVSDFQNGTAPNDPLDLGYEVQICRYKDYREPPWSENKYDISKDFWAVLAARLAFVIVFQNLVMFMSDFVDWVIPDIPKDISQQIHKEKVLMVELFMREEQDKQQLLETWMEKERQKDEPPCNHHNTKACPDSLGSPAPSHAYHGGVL
Summary of the method: (§2)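 FRT cells stably expressing human TMEM16A and YFP, plated at 20,000 cells/well and used 24–48 h later. An equal volume of 140 mM I⁻ solution containing 300 μM ATP was added, and reading continued 12 s at 400 ms/point. Initial I⁻ influx rate fitted by nonlinear regression; IC₅₀ from concentration-inhibition data.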

[2] = Cytotoxicity against human HT-29 cells assessed as cell survival at 5 uM after 8 hrs by alamar blue assay relative to control; format: cell-based; conditions: read-out: Survival
Summary of the method: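 Cells cultured overnight, then exposed to compound at 5 μM for 8 h. Viability read by Alamar Blue per kit instructions. Table reports n=3.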

[3] = target: Cystic fibrosis transmembrane conductance regulator (Homo sapiens) (UniProt P13569); assay: Inhibition of human wild type CFTR expressed in FRT cells co-expressing halide sensitive YFP-H148Q assessed as reduction in forskolin induced cAMP activated chloride conductance by measuring decrease in iodide influx after 15 mins by fluorescence assay; format: cell-based
Chain of Cystic fibrosis transmembrane conductance regulator (Homo sapiens) (P13569 whole entry, looked up): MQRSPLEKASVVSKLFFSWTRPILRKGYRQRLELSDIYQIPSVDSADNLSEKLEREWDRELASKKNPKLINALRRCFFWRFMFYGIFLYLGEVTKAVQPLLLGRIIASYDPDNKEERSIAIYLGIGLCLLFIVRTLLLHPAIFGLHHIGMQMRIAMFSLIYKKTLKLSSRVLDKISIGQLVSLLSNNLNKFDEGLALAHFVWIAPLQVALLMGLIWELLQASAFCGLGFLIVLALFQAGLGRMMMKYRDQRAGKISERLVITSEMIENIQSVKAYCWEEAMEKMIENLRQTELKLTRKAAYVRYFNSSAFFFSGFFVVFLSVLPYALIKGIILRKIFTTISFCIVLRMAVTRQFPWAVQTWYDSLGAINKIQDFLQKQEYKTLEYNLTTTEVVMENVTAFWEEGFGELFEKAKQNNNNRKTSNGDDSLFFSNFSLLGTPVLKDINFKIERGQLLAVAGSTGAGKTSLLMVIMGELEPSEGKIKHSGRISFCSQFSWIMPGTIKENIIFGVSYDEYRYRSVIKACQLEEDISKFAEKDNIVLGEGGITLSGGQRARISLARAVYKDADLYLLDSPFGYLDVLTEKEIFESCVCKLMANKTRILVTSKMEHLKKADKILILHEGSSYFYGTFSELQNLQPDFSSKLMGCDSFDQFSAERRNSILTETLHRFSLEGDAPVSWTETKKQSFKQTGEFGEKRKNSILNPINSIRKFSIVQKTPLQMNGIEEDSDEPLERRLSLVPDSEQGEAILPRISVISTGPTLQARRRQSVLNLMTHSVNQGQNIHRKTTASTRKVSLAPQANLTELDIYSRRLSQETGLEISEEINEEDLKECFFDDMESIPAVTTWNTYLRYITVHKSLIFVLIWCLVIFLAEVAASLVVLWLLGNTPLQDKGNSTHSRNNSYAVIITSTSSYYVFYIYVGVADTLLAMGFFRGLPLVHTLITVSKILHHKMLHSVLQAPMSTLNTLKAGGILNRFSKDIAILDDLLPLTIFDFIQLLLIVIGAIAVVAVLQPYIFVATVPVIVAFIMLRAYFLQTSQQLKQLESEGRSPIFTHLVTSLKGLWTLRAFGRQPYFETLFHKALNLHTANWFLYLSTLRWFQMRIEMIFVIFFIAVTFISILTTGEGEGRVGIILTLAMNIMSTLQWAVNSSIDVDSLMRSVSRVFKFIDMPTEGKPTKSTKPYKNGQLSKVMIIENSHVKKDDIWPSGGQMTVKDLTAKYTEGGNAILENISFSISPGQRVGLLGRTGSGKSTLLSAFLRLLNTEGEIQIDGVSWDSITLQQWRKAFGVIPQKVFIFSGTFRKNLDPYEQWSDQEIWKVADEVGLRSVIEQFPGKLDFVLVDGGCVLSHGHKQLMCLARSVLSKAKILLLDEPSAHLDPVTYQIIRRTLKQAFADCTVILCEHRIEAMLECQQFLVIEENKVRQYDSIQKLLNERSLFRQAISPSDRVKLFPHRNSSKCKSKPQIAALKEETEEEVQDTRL
Summary of the method: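 FRT cells co-expressing YFP and wild-type CFTR, washed with PBS. Incubated 15 min with compound in PBS containing 20 μM forskolin. Plate reader baseline 2 s, then 12 s after rapid addition of I⁻-containing solution; initial I⁻ influx rate computed.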

Anoctamin-2 [4] = target: T2, Anoctamin-2 (Homo sapiens, UniProt Q9NQ90); assay: Inhibition of TMEM16B (unknown origin) expressed in FRT cells assessed as reduction of ATP-induced chloride conductance preincubated for 20 mins followed by ATP addition by short-circuit current assay; format: cell-based
T2 sequence (Q9NQ90 whole entry): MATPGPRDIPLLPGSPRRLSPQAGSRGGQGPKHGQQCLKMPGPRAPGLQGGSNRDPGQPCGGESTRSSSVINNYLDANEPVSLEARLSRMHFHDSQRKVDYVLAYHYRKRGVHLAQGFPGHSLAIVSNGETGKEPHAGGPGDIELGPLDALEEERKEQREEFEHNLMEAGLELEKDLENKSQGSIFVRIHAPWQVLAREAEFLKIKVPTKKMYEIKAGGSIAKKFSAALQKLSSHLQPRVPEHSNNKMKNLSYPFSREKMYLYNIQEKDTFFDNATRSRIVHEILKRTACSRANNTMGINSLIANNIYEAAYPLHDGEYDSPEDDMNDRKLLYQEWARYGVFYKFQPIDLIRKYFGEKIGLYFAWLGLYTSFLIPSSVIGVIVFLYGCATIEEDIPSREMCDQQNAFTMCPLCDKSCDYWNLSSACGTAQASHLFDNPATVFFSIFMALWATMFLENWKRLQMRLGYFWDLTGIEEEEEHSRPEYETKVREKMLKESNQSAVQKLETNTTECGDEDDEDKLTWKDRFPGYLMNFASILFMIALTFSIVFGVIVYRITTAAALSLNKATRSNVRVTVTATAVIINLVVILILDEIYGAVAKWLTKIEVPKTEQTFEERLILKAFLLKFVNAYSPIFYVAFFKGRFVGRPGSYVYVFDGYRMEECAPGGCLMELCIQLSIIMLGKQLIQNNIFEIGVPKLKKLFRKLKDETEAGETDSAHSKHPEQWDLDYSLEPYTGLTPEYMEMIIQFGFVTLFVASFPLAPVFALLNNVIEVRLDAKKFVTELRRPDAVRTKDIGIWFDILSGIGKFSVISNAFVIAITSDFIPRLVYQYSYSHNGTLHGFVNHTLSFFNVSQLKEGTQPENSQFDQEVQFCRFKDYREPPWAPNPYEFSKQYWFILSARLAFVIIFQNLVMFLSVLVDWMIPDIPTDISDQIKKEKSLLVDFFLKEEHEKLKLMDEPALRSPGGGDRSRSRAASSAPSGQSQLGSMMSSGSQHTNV

Anoctamin-1 [5] = target: T1, Anoctamin-1; assay: Inhibition of human TMEM16A expressed in FRT cells assessed as reduction of ATP-induced in chloride conductance preincubated for 5 mins followed by ATP addition by short-circuit current assay; format: cell-based
[6] = Drug level in aqueous solution treated with 2-(2-Bromo-2,2-difluoro-acetylamino)-5,6,7,8-tetrahydro-4H-cyclohepta[b]thiophene-3-carboxylicacid-o-tolylamide after 3 days by ESI-LCMS analysis
Summary of the method: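 Duplicate samples of 100 μM compound in H₂O (20% DMSO) with 100 μM 5-chloro-3-phenyl-2,1-benzisoxazole as internal standard. Kept at 25 °C for 3 days and analysed daily by ESI-LCMS for the parent compound and the oxalamic acid degradation product.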

Liver = assay: Metabolic stability in rat liver microsomes at 10 uM after 180 mins in presence of NADPH by LC/MS analysis; format: ADME, microsome; conditions: 3 h
Summary of the method: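 10 μM compound shaken at 37 °C with rat liver microsomes (1 mg protein/mL) in 100 mM potassium phosphate buffer with 1 mM NADPH, sampled at 2–180 min. Quenched on ice with ice-cold ethyl acetate, centrifuged, supernatant dried and redissolved. Parent compound quantified by C₁₈ reverse-phase LC/MS (5–95% acetonitrile gradient); mean ± SEM, n=3.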

[7] = Inhibition of calcium activated chloride channel in ATP-activated human HT-29 cells expressing YFP-H148Q/152L assessed as reduction in iodide influx preincubated for 10 mins followed by ATP addition by fluorescence assay
Summary of the method: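 Endogenous non-TMEM16A CaCC in HT-29 cells expressing YFP, read by plate reader. Initial rate of I⁻ influx taken as a linear measure of channel function. IC₅₀ from concentration-inhibition data; n=3.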

[8] = target: T3, Anoctamin-1 (Homo sapiens) (UniProt Q5XXA6); assay: as §1; format: cell-based; summary of the method: as §2
T3 sequence (whole entry): T1 sequence (Q5XXA6 whole entry)

[9] = Solubility of compound in DMSO; format: physicochemical
Anoctamin-1 [10] = target: T1, Anoctamin-1; assay: Inhibition of TMEM16A (unknown origin) expressed in Xenopus laevis oocytes at -60 mV holding potential by voltage-clamp assay
Anoctamin-2 [11] = target: T2, Anoctamin-2; assay: as §1, with “TMEM16B” for “TMEM16A”; format: cell-based
Summary of the method: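 FRT cells co-expressing YFP and TMEM16B, given compound for 10 min, then I⁻ solution with ATP added. Fluorescence read by plate reader; initial I⁻ influx rate computed. IC₅₀ from concentration-inhibition data; n=3.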

With `CCC(=O)Nc1sc2c(c1C(=O)Nc1ccccc1OC(F)(F)F)CCCCC2` the IC50 (Anoctamin-1 [1]) was greater than 20 µM.

With `Cc1ccccc1NC(=O)c1c(NC(=O)C(F)(F)I)sc2c1CCCCC2` the viability at 8 h, 5 µM [2] was 96% and the inhibition [3] was “inactive”.

In the case of `CCC(=O)Nc1sc2c(c1C(=O)Nc1ccccc1C)CCCCC2`, the IC50 (Anoctamin-1 [1]) is reported as greater than 20 µM.

With `CCc1c(C)nc(SCC(=O)Nc2nc(-c3ccc(OC)cc3)cs2)nc1O` the viability at 8 h, 5 µM [2] was 97%, the inhibition [3] was “inactive” and the IC50 (Anoctamin-2 [4]) was 4 µM. For the same molecule, the IC50 (Anoctamin-1 [5]) was 1 µM.

For `Cc1ccccc1NC(=O)c1c(NC(=O)C(=O)F)sc2c1CCCCC2`, the Drug metabolism [6] was “Metabolite detected”.

For `O=C(Nc1ccccc1)c1c(NC(=O)C(F)(F)F)sc2c1CCCCC2`, the inhibition [3] was “inactive”.

In the case of `COc1ccccc1/C=N/NC(=O)COc1ccc(Cl)cc1C`, the Stability (Liver) is reported as “Unstable” and the inhibition [3] is reported as “inactive”.

For `Cc1ccccc1NC(=O)c1c(NC(=O)C(F)(F)F)sc2c1CCCCC2`, the IC50 [7] was 4 µM, the viability at 8 h, 5 µM [2] was 99% and the inhibition [8] was “Dose-dependent effect”. For the same molecule, the inhibition [3] was “inactive”.

For `Cc1ccccc1NC(=O)c1c(NC(=O)C(F)(F)Cl)sc2c1CCCCC2`, the viability at 8 h, 5 µM [2] was 98% and the inhibition [3] was “inactive”.

For `O=C(Nc1ccccc1OC(F)(F)F)c1c(NC(=O)C(F)(F)Br)sc2c1CCC2`, the solubility [9] was “Insoluble”.

For `O=C(Nc1ccc(F)cc1)c1c(NC(=O)C(F)(F)I)sc2c1CCCCC2`, the inhibition [3] was “inactive”.

For `Cc1ccccc1NC(=O)c1c(NC(=O)C(=O)O)sc2c1CCCCC2`, the Drug metabolism [6] was “Metabolite detected”.

With `O=C(Nc1ccccc1OC(F)(F)F)c1c(NC(=O)C(F)(F)Cl)sc2c1CCC2` the solubility [9] was “Insoluble”.

Molecule `COc1cc(Nc2ccc([N+](=O)[O-])cc2C(=O)O)cc2ccccc12` has an IC50 [7] greater than 20 µM, a viability at 8 h, 5 µM [2] of 100% and an IC50 (Anoctamin-1 [10]) of 0.08 µM. For the same molecule, the inhibition [3] was “inactive”, the IC50 (Anoctamin-2 [11]) was 13 µM and the IC50 (Anoctamin-1 [5]) was 1.6 µM.

With `Cc1ccccc1NC(=O)c1c(NC(=O)C(O)(F)F)sc2c1CCCCC2` the Drug metabolism [6] was “Metabolite detected”.
